Screening data (PubChem)
Candida biofilm: kills Candida albicans biofilms. C. albicans biofilm + clotrimazole, Alamar Blue. inhibition, % at 6 µM. actives 0.14% (n = 85,000);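 active = inhibition above 20%; inactive = inhibition below 20%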;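 also: preformed 24 hr biofilms exposed to compound for 48 hr; 0% = biofilm without compound and 100% = blank killed by clotrimazole plus chlorhexidine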
Ecoli tolC: blocks growth of E. coli BW25113 tolC mutant. OD615. growth inhibition, % at 10 µM (by protocol). actives 2.2% (n = 65,000). AID 573;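 active = growth inhibition at or above a cutoff equal to the mean over every tested compound plus 3 SD, cut at about 60% in these data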;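 also: growth measured after 20 h incubation at 37 °C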
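test system = E. coli BW25113 ΔtolC::kan bacteria | medium = LB with kanamycin 50 µg/mL | signal = OD at 615 nm | schedule = 37 °C, 20 h exposure | evaluation = % inhibition of E. coli growth | compound dosing = one dose of 10 µM final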
Ecoli WT expand: blocks growth of wild type E. coli BW25113. OD600 absorbance. growth inhibition, % at 100 µM. actives 0.15% (n = 98,000);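 active = growth inhibition above about 50% at one test dose, limit read from the data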;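 also: growth measured after 20 h incubation at 37 °C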
PostGolgi ctrl: yeast control strain growth, post-Golgi counter-screen. efflux-deficient yeast background strain, growth absorbance A615, 16 h. actives 5% (n = 98,000). inhibition, % at 10 µM. AID 738
Pyk2 oligo antag: blocks oligomerization of human Pyk2 in cells | Q14289 | Q293 cells, Pyk2 FERM NanoBiT luminescence; hits give low values | z-score (the deposit names both 25 µM and 10 µM) | actives 0.83% (n = 99,000) | AID 1347419;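 active = Z-score of -3 or lower, scaled per plate to the spread of control and sample wells; inactive = z-score above -3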;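 also: negative z-score means lost luminescence so less FERM oligomerization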
Target sequence (Q14289 whole entry, looked up): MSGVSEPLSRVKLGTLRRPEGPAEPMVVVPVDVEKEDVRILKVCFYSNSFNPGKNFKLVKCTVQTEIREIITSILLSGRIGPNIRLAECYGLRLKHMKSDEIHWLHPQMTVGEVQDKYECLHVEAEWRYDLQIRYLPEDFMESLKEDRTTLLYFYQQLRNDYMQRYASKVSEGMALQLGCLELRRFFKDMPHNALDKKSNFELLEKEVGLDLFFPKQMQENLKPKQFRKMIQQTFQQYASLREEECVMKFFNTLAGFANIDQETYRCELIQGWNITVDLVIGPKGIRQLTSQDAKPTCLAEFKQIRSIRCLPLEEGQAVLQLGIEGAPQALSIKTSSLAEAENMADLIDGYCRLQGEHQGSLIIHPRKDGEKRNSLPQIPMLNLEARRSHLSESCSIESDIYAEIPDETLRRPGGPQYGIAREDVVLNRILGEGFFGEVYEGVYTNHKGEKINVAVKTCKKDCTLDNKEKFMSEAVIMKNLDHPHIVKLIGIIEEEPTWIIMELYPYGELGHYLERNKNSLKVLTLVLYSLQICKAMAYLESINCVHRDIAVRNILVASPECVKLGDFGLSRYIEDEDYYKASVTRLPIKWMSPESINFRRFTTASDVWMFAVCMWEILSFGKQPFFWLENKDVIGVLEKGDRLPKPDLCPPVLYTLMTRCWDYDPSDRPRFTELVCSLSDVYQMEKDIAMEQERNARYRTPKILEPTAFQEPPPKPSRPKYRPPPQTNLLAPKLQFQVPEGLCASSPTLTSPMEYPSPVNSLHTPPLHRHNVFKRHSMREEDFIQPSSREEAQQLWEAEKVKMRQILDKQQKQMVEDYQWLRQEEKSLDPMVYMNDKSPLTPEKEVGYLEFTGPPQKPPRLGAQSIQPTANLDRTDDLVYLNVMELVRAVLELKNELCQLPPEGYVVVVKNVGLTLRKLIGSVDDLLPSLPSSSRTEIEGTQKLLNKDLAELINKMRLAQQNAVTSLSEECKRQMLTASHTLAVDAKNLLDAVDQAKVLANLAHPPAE
PostGolgi yeast: growth inhibition of a yeast mutant, post-Golgi transport screen | post-Golgi transport phenotypic cell assay | inhibition, % at 10 µM | actives 0.9% (n = 98,000) | AID 739;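 also: yeast cells grown in 1536-well plates; yeast grown about 18 h at 30C before absorbance read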
Active calls of the source: *. Compounds with a hit are over-represented: about 6.5% of the library has one in this group of screens. Rule as the data show it, unless noted: active = inhibition above about 30%; inactive = the rest.

For COC(=O)Nc1cccn(Cc2c(Cl)cccc2Cl)c1=O the results were Ecoli WT expand 2, PostGolgi ctrl 21, Pyk2 oligo antag -0.15 and PostGolgi yeast 10.
Screening COc1cccc(/C=N/n2c(-c3cccs3)n[nH]c2=S)c1 returned Ecoli WT expand 14, PostGolgi ctrl 8, Pyk2 oligo antag 0.72 and PostGolgi yeast -18.
`Cc1cccc(C)c1NC(=O)N1CCC(c2nc3ccccc3o2)CC1` gave Candida biofilm 1, Ecoli tolC 6, Ecoli WT expand 0, PostGolgi ctrl 9, Pyk2 oligo antag -0.26 and PostGolgi yeast 2.
`Cc1ccc(C)c(C(=O)N(Cc2nc(-c3ccc(Cl)cc3)no2)C(C)C)c1` gave Candida biofilm 13, Ecoli tolC 77*, Ecoli WT expand -23, PostGolgi ctrl 32* and PostGolgi yeast -1.
For COc1ccc(Cn2nnnc2C(c2cc3cc(C)ccc3[nH]c2=O)N2CCOCC2)cc1 (stereo not drawn) the results were Candida biofilm 1, Ecoli tolC -8, Ecoli WT expand 5, PostGolgi ctrl 44*, Pyk2 oligo antag 1.2 and PostGolgi yeast 13.
For CC(=NC1CCCC1)c1c(C)[nH]n(-c2nc3ccccc3s2)c1=O the results were Candida biofilm 5, Ecoli tolC -3, Ecoli WT expand -1, PostGolgi ctrl 12, Pyk2 oligo antag 1.2 and PostGolgi yeast 14.
COc1ccccc1CNc1ncnc2c1cnn2-c1ccccc1 was read as Ecoli tolC 61*.
For Nc1c(S(=O)(=O)c2ccccc2)c2nc3ccccc3nc2n1Cc1ccco1 the results were Candida biofilm 3, Ecoli tolC 28, Ecoli WT expand -9, PostGolgi ctrl 30*, Pyk2 oligo antag -1.1 and PostGolgi yeast -22.
Screening CC1=NNC(=O)/C1=C\c1cn(-c2ccccc2)nc1-c1ccc(Cl)cc1 returned Ecoli WT expand -4, PostGolgi ctrl 98*, Pyk2 oligo antag -2.4 and PostGolgi yeast 109*.
Cc1cccc(OCC(=O)N/N=C/c2cn[nH]c2-c2ccc(Cl)c(Cl)c2)c1 was read as Ecoli WT expand -10, PostGolgi ctrl 38*, Pyk2 oligo antag -0.96 and PostGolgi yeast -5.
`Oc1c(CN2CCc3ccccc3C2)cc(Cl)c2cccnc12` gave Candida biofilm 3, Ecoli tolC 64*, Ecoli WT expand 86*, PostGolgi ctrl 3 and PostGolgi yeast 1.
`Cc1cccc(NS(=O)(=O)c2cc(C(=O)N3CCN(C)CC3)ccc2C)c1` gave Candida biofilm 4, Ecoli WT expand 10, PostGolgi ctrl 32*, Pyk2 oligo antag 0.5 and PostGolgi yeast -4.
Screening Oc1c(C=Nc2cccnc2)sc2ccccc12 returned Candida biofilm 3, Ecoli tolC 8, Ecoli WT expand -7, PostGolgi ctrl 31*, Pyk2 oligo antag -0.15 and PostGolgi yeast 3.
Screening Cc1ccccc1CS(=O)(=O)c1nnc([C@H](CC(C)C)NC(=O)OC(C)(C)C)o1 returned Candida biofilm 1, Ecoli tolC -1, Ecoli WT expand 12, PostGolgi ctrl 45*, Pyk2 oligo antag -1.1 and PostGolgi yeast 41*.
`CCCCNS(=O)(=O)C1CCS(=O)(=O)C1` (stereo not drawn) gave Candida biofilm 6, Ecoli WT expand -4, PostGolgi ctrl 2, Pyk2 oligo antag -0.05 and PostGolgi yeast 14.
`CCc1ccc2nc(SCC(=O)N3CCCCC3)c(C#N)cc2c1` gave Candida biofilm 6 and Pyk2 oligo antag -1.6.
CCOC(=O)CC(NC(=O)c1ccc(C)cc1)c1ccc(C)cc1 (stereo not drawn) was read as Candida biofilm 12, Ecoli WT expand -4, PostGolgi ctrl 15, Pyk2 oligo antag -0.63 and PostGolgi yeast 5.
`CCOC(=O)c1ccc(-n2[nH]c(-c3ccccc3)cc2=O)cc1` gave Candida biofilm 8, Ecoli tolC 62*, Ecoli WT expand 11, PostGolgi ctrl -1, Pyk2 oligo antag -0.08 and PostGolgi yeast -7.
Screening CCCCOC1(c2ccccc2)NC(=S)NN=C1c1ccccc1 (stereo not drawn) returned Candida biofilm 9, Ecoli WT expand 8, PostGolgi ctrl 11 and PostGolgi yeast -3.
For CCCSc1oc(-c2ccco2)nc1S(=O)(=O)c1ccccc1 the results were Candida biofilm 3, Ecoli tolC 84*, Ecoli WT expand -8, PostGolgi ctrl 33*, Pyk2 oligo antag -0.65 and PostGolgi yeast 15.
`CCn1c(CCC(=O)Nc2nc3c(s2)CCCC3)nc2cc(S(=O)(=O)N(C)C)ccc21` gave Candida biofilm 7, Ecoli tolC 12, Ecoli WT expand 8, PostGolgi ctrl 33*, Pyk2 oligo antag 0.53 and PostGolgi yeast -3.
Screening COc1cc2c(cc1OC)C1(NCC2)C(=O)Nc2ccccc21 (stereo not drawn) returned Candida biofilm 7, Ecoli tolC -9, Ecoli WT expand 7, PostGolgi ctrl 48*, Pyk2 oligo antag 0.75 and PostGolgi yeast 0.
Screening c1ccc2c(c1)oc1c(N3CCN(Cc4ccc5c(c4)OCO5)CC3)ncnc12 returned Candida biofilm 2, Ecoli tolC 100*, Ecoli WT expand -15, PostGolgi ctrl 12, Pyk2 oligo antag -1.7 and PostGolgi yeast 7.
Cc1ccnc2nc(C(=O)Nc3nccs3)nn12 was read as Ecoli WT expand 0, PostGolgi ctrl 7, Pyk2 oligo antag 0.51 and PostGolgi yeast -12.
Screening CC(/C=C\c1cccnc1)=C/C(=O)O returned Candida biofilm -1, Ecoli WT expand 0, PostGolgi ctrl 17, Pyk2 oligo antag 0.36 and PostGolgi yeast -3.
`Cc1cc(C)n(CCCNC(=O)c2ccc(S(=O)(=O)NCc3ccco3)cc2)n1` gave Candida biofilm 5, Ecoli tolC -2, Ecoli WT expand 0, PostGolgi ctrl 5, Pyk2 oligo antag 0.88 and PostGolgi yeast -7.
For N/C(=N\S(=O)(=O)c1cccs1)c1ccccc1 the results were Candida biofilm 6, Ecoli tolC -7, Ecoli WT expand 9, PostGolgi ctrl 11, Pyk2 oligo antag -0.16 and PostGolgi yeast -7.
`O=C(Nc1nnc(C2CC2)s1)C1Cc2ccccc2CN1S(=O)(=O)c1ccccc1F` (stereo not drawn) gave Candida biofilm 9, Ecoli WT expand -6, PostGolgi ctrl 8, Pyk2 oligo antag -3.7* and PostGolgi yeast 3.
Screening Cc1[nH]nc(-c2ccc(OCc3cnn(-c4ccccc4)c3)cc2O)c1Oc1ccc(F)cc1 returned Ecoli WT expand -15, PostGolgi ctrl 19, Pyk2 oligo antag -0.06 and PostGolgi yeast 5.
`C/C(=N\NC(=O)CSCc1ccc(Cl)cc1)c1ccc2c(c1)OCCO2` gave Ecoli WT expand -7, PostGolgi ctrl 31*, Pyk2 oligo antag 0.83 and PostGolgi yeast 3.
